Experimental findings from ChEMBL document CHEMBL1687750, “Nonclinical pharmacokinetics of oseltamivir and oseltamivir carboxylate in the central nervous system” (Antimicrob Agents Chemother, 2009) are described below.

As usually defined, the clearance is the rate of elimination divided by the concentration. A high value points to a high capacity for elimination. As usually defined, the Cmax is the maximum level reached in the sampled fluid or tissue.

A value given as a limit tells only on which side of the number the result lay.

A short description of data set [1]: Clearance in Sprague-Dawley rat at 30 mg/kg, iv. To be noted: in vivo. More on the design: dose 30 mg/kg, route intravenous. The class given is ADME, organism-based. Summed up: (§1)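 Nonfasted adult rats received 30 mg/kg in aqueous 0.9% NaCl (pH 4.0) by slow tail-vein injection over 20–30 s. Groups were sampled at 5 min and 0.25, 0.5, 1, 2, 4 and 8 h, with 4–5 rats per time point, under terminal isoflurane. Blood was taken by heart puncture and CSF from the cisterna magna. Brains were homogenized either unperfused or after transcardial saline perfusion. Samples were assayed by LC-MS/MS, and pooled composite data were analyzed noncompartmentally.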

Data set [2] in a line: Prodrug conversion in 42 days old female rat liver S9 fractions assessed as paranitrophenol generation rate assessed per mg of protein per min. The class given is ADME, subcellular, S9 fraction. The essentials: (§2)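 Control esterase activity was measured by incubating 100 µM p-nitrophenyl acetate (final) with 0.05 mg rat brain or liver S9 protein in 1.5 ml Tris-HCl pH 7.4 for 1 min at 37°C. Reactions were quenched with acetonitrile, and product was quantified by HPLC-UV against external standards. The no-protein blank rate was subtracted, and rate was expressed per mg protein per min.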

Data set [3] in a line: AUC ratio in cerebrospinal fluid to plasma in Sprague-Dawley rat at 30 mg/kg, iv. The settings on record: cerebrospinal fluid and plasma, read-out: Ratio AUC. The format is ADME, organism-based. Also on record: dose 30 mg/kg, route intravenous. The essentials: as §1
Data set [4] deals with MDR1 (P-gp, ABCB1) (Homo sapiens, UniProt P08183). Nature of the data set: Activity of human MDR1-mediated permeability from apical to basolateral side in pig LLC-PK1 cells in presence of P-gp inhibitor elacridar. To be noted: LLC-PK1, with elacridar (concentration not stated), read-out: permeability. The format is cell-based. The essentials:
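P-gp-transfected LLC-PK1 monolayers received [14C]oseltamivir (0.1–10 mM) plus Lucifer yellow on the apical or basolateral donor side, with or without 1 µM elacridar. Incubation was at 37°C under 5% CO2. The acceptor side was sampled at 0.5–3 h and counted by scintillation. Pe was taken from the 3 h point, without correction for marker flux. Three inserts were used per condition and averaged.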

Data set [5] can be described thus: Prodrug conversion in 7 days old female rat brain S9 fractions assessed as conversion of oseltamivir to oseltamivir carboxylate. The class given is ADME, tissue-based. The essentials:
(§3)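 S9 from brain or liver (rat S9 made by homogenizing tissue in ~4 ml Tris-sucrose buffer per g, supernatant after 9,000 × g at 10°C; pooled human brain and liver S9 also used), protein by bicinchoninic acid assay. Oseltamivir: triplicate, 10 μM 14C-oseltamivir final, 1.0 mg S9 protein, 100 mM Tris-HCl pH 7.4, 30 min at 37°C, quenched with TCA-acetonitrile.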

The nature of data set [6]: Prodrug conversion in 42 days old male rat liver S9 fractions assessed as paranitrophenol generation rate assessed per mg of protein per min. The format is ADME, subcellular, S9 fraction. Summed up: as §2
Data set [7] is described as follows: Prodrug conversion in 7 days old male rat brain S9 fractions assessed as conversion of oseltamivir to oseltamivir carboxylate. The format is ADME, tissue-based. Summed up:
as §3

Data set [8] is described as follows: Prodrug conversion in 7 days old female rat brain S9 fractions assessed as oseltamivir carboxylate generation rate assessed per mg of protein per min. The format is ADME, tissue-based. Summed up:
as §3

Data set [9] is described as follows: Prodrug conversion in 42 days old male rat liver S9 fractions assessed as oseltamivir carboxylate generation rate assessed per mg of protein per min. The format is ADME, subcellular, S9 fraction. The essentials:
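Rat brain or liver S9 (9,000 × g supernatant; 1.0 mg protein) was incubated in triplicate with 10 µM 14C-oseltamivir (final) in 100 mM Tris-HCl pH 7.4 for 30 min at 37°C. Reactions were quenched with TCA-acetonitrile, and the fraction converted to OC was measured by radioflow HPLC with fractionation. Rate was calculated as (pmol/ml substrate × fraction hydrolyzed)/(mg protein/ml × time), minus the no-protein background.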

Data set [10] in a line: AUC (0 to infinity) ratio in brain to plasma in perfused Sprague-Dawley rat at 30 mg/kg, iv. The format is ADME, organism-based. Also on record: dose 30 mg/kg, route intravenous. To be noted: brain and plasma, read-out: Ratio AUC. The essentials: as §1
Data set [11] can be described thus: Prodrug conversion in commercial liver S9 fractions assessed as oseltamivir carboxylate generation rate assessed per mg of protein per min. The format is ADME, subcellular, S9 fraction. The essentials: as §3
The nature of data set [12]: Prodrug conversion in commercial liver S9 fractions assessed as paranitrophenol generation rate assessed per mg of protein per min. The format is ADME, subcellular, Liver S9 fraction.
The nature of data set [13]: Prodrug conversion in human liver S9 fractions assessed as paranitrophenol generation rate assessed per mg of protein per min. The format is ADME, subcellular, S9 fraction.
Data set [14] relates to Plasma. Kind of data set: AUC (0 to infinity) in non-perfused Sprague-Dawley rat plasma at 30 mg/kg. To be noted: in vivo, iv.
Data set [15] in a line: Prodrug conversion assessed as oseltamivir carboxylate level in presence of Sf9 cell culture supernatant expressing human recombinant HCE2 after 30 mins. The class given is ADME. The settings on record: sf9, 0.5 h. Summed up:
(§4)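 Culture supernatants from baculovirus-infected Sf9 cells (day 5–7; 1.0 mg/ml protein) were incubated in triplicate with 10 µM 14C-oseltamivir in 100 mM Tris-HCl at 37°C for 30 min. Reactions were quenched with TCA-acetonitrile, then analyzed by HPLC with fraction scintillation counting. Conversion was calculated as OC radioactivity over total radioactivity, corrected for no-enzyme hydrolysis. Wild-type virus and liver S9 served as controls.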

Data set [16] is described as follows: Prodrug conversion assessed as oseltamivir carboxylate level in presence of Sf9 cell culture supernatant expressing human recombinant HCE1 after 30 mins. The format is ADME. To be noted: sf9, 0.5 h. The essentials:
as §4

The subject of data set [17] is Plasma. Kind of data set: AUC (0 to 8 hrs) after iv dose in perfused Sprague-Dawley rat plasma assessed as active metabolite oseltamivir carboxylate level at 30 mg/kg. To be noted: in vivo.
The subject of data set [18] is Plasma. Kind of data set: AUC (0 to 8 hrs) after iv dose in non-perfused Sprague-Dawley rat plasma assessed as active metabolite oseltamivir carboxylate level at 30 mg/kg. To be noted: in vivo.
Data set [19] is described as follows: Cmax in perfused Sprague-Dawley rat brain at 30 mg/kg, iv after 0.25 hrs. The format is ADME, organism-based. Also on record: dose 30 mg/kg, route intravenous. The essentials:
as §1

Data set [20] concerns Cerebrospinal fluid. Nature of the data set: Cmax in non-perfused Sprague-Dawley rat cerebrospinal fluid assessed as active metabolite oseltamivir carboxylate level at 30 mg/kg, iv. The class given is ADME, organism-based. More on the design: dose 30 mg/kg, route intravenous. The settings on record: in vivo, BLD = below limit of detection. The essentials:
as §1

The subject of data set [21] is Plasma. Kind of data set: Cmax in non-perfused Sprague-Dawley rat plasma assessed as active metabolite oseltamivir carboxylate level at 30 mg/kg, iv. The class given is ADME, organism-based. More on the design: dose 30 mg/kg, route intravenous. The settings on record: in vivo. Summed up: as §1
Data set [22] in a line: Ratio of drug level in brain to plasma in non-perfused Sprague-Dawley rat at 30 mg/kg, iv. The format is ADME, organism-based. To be noted: brain and plasma, read-out: BPR. More on the design: dose 30 mg/kg, route intravenous. The essentials: (§5)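 Nonfasted Sprague-Dawley rats given 30 mg/kg i.v. in 0.9% NaCl pH 4.0 by tail vein over 20–30 s. Terminal sampling under isoflurane at 5 min, 0.25, 0.5, 1, 2, 4 and 8 h (4–5 rats/time): plasma, CSF, and brain homogenate, with or without saline perfusion. LC-MS/MS. t1/2, Vss and ratios from noncompartmental analysis of pooled composite concentrations.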

Data set [23] in a line: Cmax ratio in brain to plasma in perfused Sprague-Dawley rat at 30 mg/kg, iv. The format is ADME, organism-based. More on the design: dose 30 mg/kg, route intravenous. The settings on record: brain and plasma. Summed up:
as §1

For data set [24], the system named is Plasma. Nature of the data set: Terminal half life in perfused Sprague-Dawley rat plasma assessed as active metabolite oseltamivir carboxylate level at 30 mg/kg, iv. The format is ADME, organism-based. Also on record: dose 30 mg/kg, route intravenous. To be noted: in vivo. The essentials: as §5
A short description of data set [25]: AUC ratio in brain to plasma in perfused Sprague-Dawley rat at 30 mg/kg, iv. More on the design: dose 30 mg/kg, route intravenous. The class given is ADME, organism-based. To be noted: brain and plasma, read-out: Ratio AUC. Summed up:
as §1

Data set [26] relates to Brain. Nature of the data set: Cmax in perfused Sprague-Dawley rat brain assessed as active metabolite oseltamivir carboxylate level at 30 mg/kg, iv. More on the design: dose 30 mg/kg, route intravenous. The format is ADME, organism-based. The settings on record: in vivo. The essentials: as §1
The nature of data set [27]: Cmax ratio in cerebrospinal fluid to plasma in perfused Sprague-Dawley rat at 30 mg/kg, iv. To be noted: cerebrospinal fluid and plasma. Also on record: dose 30 mg/kg, route intravenous. The class given is ADME, organism-based, CSF/Plasma. The essentials: as §1
The nature of data set [28]: Cmax ratio in brain to plasma in non-perfused Sprague-Dawley rat at 30 mg/kg, iv. The format is ADME, organism-based. Also on record: dose 30 mg/kg, route intravenous. To be noted: brain and plasma. Summed up:
as §1

MDR1 (P-gp, ABCB1), sequence (P08183 whole entry): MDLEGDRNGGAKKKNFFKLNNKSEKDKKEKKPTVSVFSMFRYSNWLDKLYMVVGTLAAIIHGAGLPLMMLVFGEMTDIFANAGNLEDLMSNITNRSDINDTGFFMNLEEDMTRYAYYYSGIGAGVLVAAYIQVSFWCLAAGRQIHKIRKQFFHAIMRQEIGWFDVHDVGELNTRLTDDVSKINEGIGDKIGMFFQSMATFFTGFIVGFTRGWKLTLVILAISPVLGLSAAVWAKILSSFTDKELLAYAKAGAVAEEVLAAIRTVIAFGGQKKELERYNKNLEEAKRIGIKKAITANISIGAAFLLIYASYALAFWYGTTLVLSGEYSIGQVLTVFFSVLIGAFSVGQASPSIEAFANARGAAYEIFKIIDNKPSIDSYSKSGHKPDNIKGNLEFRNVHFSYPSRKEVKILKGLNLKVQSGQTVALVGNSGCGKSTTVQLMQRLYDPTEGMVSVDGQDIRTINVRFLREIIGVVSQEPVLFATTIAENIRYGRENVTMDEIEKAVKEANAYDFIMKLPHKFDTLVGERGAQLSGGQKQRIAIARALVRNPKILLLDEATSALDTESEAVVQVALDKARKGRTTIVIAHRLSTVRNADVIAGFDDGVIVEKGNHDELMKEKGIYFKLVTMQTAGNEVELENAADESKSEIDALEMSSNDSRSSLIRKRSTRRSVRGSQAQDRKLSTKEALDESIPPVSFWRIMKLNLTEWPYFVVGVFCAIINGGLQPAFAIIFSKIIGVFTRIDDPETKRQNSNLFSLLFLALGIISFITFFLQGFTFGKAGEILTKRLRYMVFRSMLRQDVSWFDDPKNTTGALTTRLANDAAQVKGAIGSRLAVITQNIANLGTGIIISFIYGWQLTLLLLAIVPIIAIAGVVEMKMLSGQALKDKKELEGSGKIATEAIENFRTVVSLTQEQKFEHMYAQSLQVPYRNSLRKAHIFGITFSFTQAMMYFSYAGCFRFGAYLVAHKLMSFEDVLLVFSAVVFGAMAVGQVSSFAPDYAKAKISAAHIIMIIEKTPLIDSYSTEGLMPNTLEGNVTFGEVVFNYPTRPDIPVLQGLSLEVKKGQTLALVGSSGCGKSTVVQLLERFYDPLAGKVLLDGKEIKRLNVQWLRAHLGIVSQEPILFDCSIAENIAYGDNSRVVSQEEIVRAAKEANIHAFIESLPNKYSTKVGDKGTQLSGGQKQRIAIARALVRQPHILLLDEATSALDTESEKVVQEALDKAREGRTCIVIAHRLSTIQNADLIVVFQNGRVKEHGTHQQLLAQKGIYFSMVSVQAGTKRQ

The compound `CCOC(=O)C1=C[C@@H](OC(CC)CC)[C@H](NC(C)=O)[C@@H](N)C1` [OSELTAMIVIR] returned a clearance in data set [1] of 93.9 mL/min/kg. Moreover, the Activity in [2] is reported as 1001 nmol; in data set [5], less than 0.06%; in [6] it was 1446 nmol; in [7] it was less than 0.06%; in data set [8] it was less than 0.2 pmol/s; in data set [9], 2.11 pmol/s. The Activity is recorded as 126 pmol/s in [11]; 482 nmol in data set [12]; 574 nmol in data set [13]; “Not Active” in [15]; “Active” in data set [16]. Moreover, the Kp is 0.09 in [3] and 0.21 in data set [10]. Also, in data set [4], the Papp A→B came to 3.89 ×10⁻⁶ cm/s. This compound yielded an AUC in data set [14] of 5330.

Regarding `CCC(CC)O[C@@H]1C=C(C(=O)O)C[C@H](N)[C@H]1NC(C)=O` [OSELTAMIVIR CARBOXYLATE], the AUC in [17] was determined as 12800; in [18] it was 13600. The Cmax in data set [19] is 75.5 ng/g; in [20], “BLD”; in data set [21], 6880 ng/mL; in [26] it was 75.5 ng/g. The Kp was 0.02 in data set [22]; 0.01 in [23]; less than 0.004 in data set [25]; 0.003 in data set [27]; 0.02 in [28]. Further, the “beta t1/2” value in data set [24] is 1.71 h.
